Here are results for 7 molecules from ChEMBL document CHEMBL1156237, “Antiviral activity of benzimidazole derivatives. II. Antiviral activity of 2-phenylbenzimidazole derivatives” (Bioorg Med Chem, 2010).

One data set deals with Human alphaherpesvirus 1. Nature of the data set: Antiviral activity against HSV1 KOS infected in african green monkey Vero cells after 3 days by plaque reduction assay. The following applies: Human alphaherpesvirus 1, KOS, 72 h. The class given is functional, organism-based. A digest of the protocol: (§1)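 Plaque reduction assay. Vero 76 cells at 2 × 10^5/well, grown overnight to confluence in D-MEM with 10% FBS. Infected 2 h with 50–100 PFU/well, unadsorbed virus removed. Overlay of D-MEM with 1% inactivated FBS and 0.75% methylcellulose, with or without serial compound dilutions. Incubated at 37 °C for 3 days (HSV-1 KOS, CVB-2 Ohio-1) or 5 days (RSV A2). Fixed and stained with crystal violet in 50% ethanol; plaques counted; EC50 by linear regression.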

Data set [1] deals with Vesicular stomatitis virus. Nature of the data set: Antiviral activity against VSV Indiana lab infected in african green monkey Vero cells after 2 days by plaque reduction assay. Format: functional, organism-based. (Plaques are areas of infected cells; plaque reduction assays count them against a control.)
The subject of the next data set is Poliovirus 1. Nature of the data set: Antiviral activity against Polio virus type1 Sabin strain Chat infected in african green monkey Vero cells after 2 days by plaque reduction assay. Conditions: Enterovirus C, 48 h. Format: functional, organism-based, Human poliovirus 1 strain Sabin.
Another data set concerns Coxsackievirus B2. In words: Antiviral activity against Human coxsackievirus B2 Ohio-1 infected in african green monkey Vero cells after 3 days by plaque reduction assay. Format: functional, organism-based, Coxsackievirus B2 (strain Ohio-1). Conditions: Enterovirus B, Vero, 72 h. In a few lines:
as §1

A short description of data set [2]: Cytotoxicity against BHK cells after 48 to 96 hrs by MTT assay. Conditions: hamster. The class given is cell-based, Mesocricetus auratus. A digest of the protocol: (§2)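 Cell seeding: MDBK at 6 × 10^5 cells/mL in MEM-E with 10% horse serum and 1 mM Na pyruvate; BHK at 1 × 10^6 cells/mL in MEM-E with 10% FBS. Serial compound dilutions, 37 °C, 5% CO2. Viability of mock-infected cells by MTT after 48–96 h; CC50 is the concentration reducing viability by 50%.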
On the technique in general: Tetrazolium assays rely on reduction of a dye to a coloured formazan, in cell work by metabolically active cells.

The next data set has as its system Vaccinia virus. Nature of the data set: Antiviral activity against Vaccinia virus Elstree-Lister infected in african green monkey Vero cells after 3 days by plaque reduction assay. Format: functional, organism-based. The following applies: Orthopoxvirus vaccinia, 72 h.
Data set [3] has as its system Bovine viral diarrhea virus 1. Nature of the data set: Antiviral activity against Bovine viral diarrhea virus NADL infected in MDBK cells assessed as protection from virus-induced cytopathogenicity after 3 to 4 days by MTT method. The class given is functional, organism-based, Bovine viral diarrhea virus 1-NADL. The following applies: Bovine viral diarrhea virus isolates and strains, MDBK. A digest of the protocol: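 Cytopathogenicity protection assay. MDBK cells at 3 × 10^4/well, grown overnight to confluence. Infected with BVDV NADL at m.o.i. 0.01 in MEM-E with 0.5% inactivated FBS, 1 mM Na pyruvate and 1% kanamycin. Serial compound dilutions added after 1 h. After 3–4 days at 37 °C, viability read by MTT; EC50 is the concentration giving 50% protection.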
(Cytopathic effects are the visible damage that an infection or toxin causes in cultured cells.)

A short description of data set [4]: Cytotoxicity against MDBK cells after 48 to 96 hrs by MTT assay. Format: cell-based, Bos taurus. Conditions: cattle, MDBK cells. A digest of the protocol:
as §2

The test system of data set [5] is Human immunodeficiency virus 1. In words: Antiviral activity against HIV1 3B infected in human MT4 cells assessed as protection from virus-induced cytopathogenicity after 4 days by MTT method. Format: functional, organism-based. In a few lines: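 MT-4 cells, 1 × 10^4/well in RPMI with or without serial compound dilutions, infected with HIV-1 IIIB, 100 CCID50 (m.o.i. 0.01). Protection from virus-induced cytopathogenicity read by MTT.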

Data set [6] deals with Respiratory syncytial virus. In words: Antiviral activity against RSV A2 infected in african green monkey Vero cells after 5 days by plaque reduction assay. The class given is functional, organism-based. The following applies: human respiratory syncytial virus, A2, Vero, 120 h. A digest of the protocol:
as §1

The nature of data set [7]: Cytotoxicity against african green monkey Vero cells. The class given is cell-based. The following applies: chlorocebus sabaeus. In a few lines:
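Vero 76 monolayers exposed to serial compound dilutions, run in parallel on the same 24-well plates as the plaque-reduction assays. CC50 is the concentration reducing viability of mock-infected cells by 50%.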

The nature of data set [8]: Cytotoxicity against human MT4 cells after 96 hrs by MTT assay. Format: cell-based. Conditions: MT4 cells. In a few lines: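 Exponentially growing MT-4 cells at 1 × 10^5 cells/mL in RPMI-1640 with 10% FCS, exposed to serial compound dilutions at 37 °C, 5% CO2. Viability by MTT after 96 h; CC50 is the concentration reducing viability of mock-infected cells by 50%.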

The next data set has as its system Yellow fever virus. Nature of the data set: Antiviral activity against Yellow fever virus 17D infected in BHK cells assessed as protection from virus-induced cytopathogenicity after 3 to 4 days by MTT method. Format: functional, organism-based.

Activity calls are given as the source filed them. The rule behind the calls is not given here. Some results are limits rather than exact numbers.

Broadly, the EC50 is the concentration that produces a half-maximal response. For orientation: CC50 means the concentration giving 50% cytotoxicity.

Turning to `O=[N+]([O-])c1ccc(-c2nc3cc(C(F)(F)F)ccc3n2C2CCCCC2)cc1`, the EC50 in the data set with Human alphaherpesvirus 1 is over 100 µM; with Poliovirus 1 it was over 100 µM; with Coxsackievirus B2 it was 45 µM; in the data set on Vaccinia virus it was 87 µM; in data set [3], 60 µM; in data set [6], over 100 µM. Moreover, in the data set with Yellow fever virus, the EC50 is over 100 µM. Also, the outcome in data set [1] and in [5] was inactive. The CC50 is over 100 µM in data set [2], 68 µM in [4] and over 100 µM in data set [7]. In data set [8], this molecule showed a CC50 at 96 h of 49 µM.

`COc1ccc(-c2nc3cc(C(F)(F)F)ccc3[nH]2)c(N)c1`: the EC50 with Human alphaherpesvirus 1 was over 50 µM; in the data set on Poliovirus 1, 18 µM; in the data set on Coxsackievirus B2 it was 6 µM; in the data set with Vaccinia virus, over 50 µM; in data set [3], over 4 µM; in [6], over 50 µM. Besides, the EC50 in the data set with Yellow fever virus came to 20 µM. The outcome in data set [1] and in data set [5] was inactive. In addition, the CC50 was at least 100 µM in data set [2], 4 µM in data set [4] and 50 µM in [7]. In data set [8], this molecule yielded a CC50 at 96 h of 5 µM.

Regarding `COc1ccc(-c2nc3cc(C(F)(F)F)ccc3[nH]2)cc1`, the EC50 in the data set on Human alphaherpesvirus 1 is over 15 µM; in the data set on Poliovirus 1, over 15 µM; with Coxsackievirus B2, 7 µM; with Vaccinia virus it was over 15 µM; in data set [3], 1 µM; in [6] it was over 15 µM. Besides, the EC50 in the data set on Yellow fever virus is over 100 µM. The result in [1] and in data set [5] was inactive. The CC50 in [2] is over 100 µM; in data set [4], over 100 µM; in data set [7] it was 15 µM. Further, it took 2 µM to reach half-maximal cytotoxicity in data set [8] (CC50 at 96 h).

In the case of `COc1ccc(-c2nc3cc(Cl)c(Cl)cc3[nH]2)cc1`, the EC50 is 20 µM with Human alphaherpesvirus 1; over 30 µM in the data set with Poliovirus 1; 10 µM in the data set on Coxsackievirus B2; over 30 µM in the data set with Vaccinia virus; over 2.5 µM in data set [3]; over 30 µM in data set [6]. Also, the EC50 with Yellow fever virus was over 18 µM. The result in data set [1] and in data set [5] was inactive. Moreover, the CC50 in data set [2] came out at 18 µM; in [4], 2.5 µM; in data set [7], 30 µM. In data set [8], this molecule gave a CC50 at 96 h of 1 µM.

With `Cn1c(-c2ccc([N+](=O)[O-])cc2)nc2cc(C(F)(F)F)ccc21`, the EC50 (in the data set with Human alphaherpesvirus 1; with Poliovirus 1; in the data set on Coxsackievirus B2; in the data set on Vaccinia virus; in [3]; in [6]) was over 100 µM in each case. In the data set on Yellow fever virus, the EC50 is over 100 µM. Moreover, the result in [1] and in data set [5] was inactive. Further, the CC50 in data set [2], in [4] and in data set [7] was over 100 µM each time. In data set [8], this molecule came in with a CC50 at 96 h of at least 100 µM.

`COc1ccc(-c2nc3cc(C(F)(F)F)ccc3[nH]2)c([N+](=O)[O-])c1`: the 50% effective concentration (EC50) in the data set on Human alphaherpesvirus 1 was over 20 µM; in the data set on Poliovirus 1 it was over 20 µM; in the data set with Coxsackievirus B2, over 20 µM; in the data set with Vaccinia virus, over 20 µM; in [3], over 55 µM; in [6], over 20 µM. The EC50 in the data set with Yellow fever virus was over 100 µM. Also, the result in data set [1] and in data set [5] was inactive. Further, the CC50 in data set [2] is 100 µM; in [4], 55 µM; in data set [7], 20 µM. In data set [8], this molecule had a CC50 at 96 h of 85 µM.

Regarding `O=[N+]([O-])c1ccc(-c2nc3cc(C(F)(F)F)ccc3n2C23CC4CC(CC(C4)C2)C3)cc1`, the EC50 (with Human alphaherpesvirus 1; in the data set with Poliovirus 1; with Coxsackievirus B2; with Vaccinia virus; in data set [3]; in data set [6]) was over 100 µM in each case. Also, the EC50 in the data set on Yellow fever virus was over 100 µM. Moreover, the outcome in data set [1] and in data set [5] was inactive. For the same molecule, the CC50 in data set [2], in [4] and in [7] was over 100 µM in each case. The molecule also yielded a CC50 at 96 h in data set [8] of at least 100 µM.
